Data taken from publication PMC2659725 (Archives of biochemistry and biophysics, 2009).
Entries after “also recorded” stand apart in the source; their conditions may differ. Read-outs that look alike come from different tables or passages of the source. One block for each molecule: values may come before it.

Assays:
tubulin [1] = target: tubulin (Bos taurus, UniProt P81947+Q6B856); format: biochemical, bovine; conditions: for Effect on paclitaxel-induced tubulin assembly: 30 μM tubulin, 30 μM paclitaxel
Sequence of tubulin (Bos taurus, UniProt P81947+Q6B856) (P81947 whole entry): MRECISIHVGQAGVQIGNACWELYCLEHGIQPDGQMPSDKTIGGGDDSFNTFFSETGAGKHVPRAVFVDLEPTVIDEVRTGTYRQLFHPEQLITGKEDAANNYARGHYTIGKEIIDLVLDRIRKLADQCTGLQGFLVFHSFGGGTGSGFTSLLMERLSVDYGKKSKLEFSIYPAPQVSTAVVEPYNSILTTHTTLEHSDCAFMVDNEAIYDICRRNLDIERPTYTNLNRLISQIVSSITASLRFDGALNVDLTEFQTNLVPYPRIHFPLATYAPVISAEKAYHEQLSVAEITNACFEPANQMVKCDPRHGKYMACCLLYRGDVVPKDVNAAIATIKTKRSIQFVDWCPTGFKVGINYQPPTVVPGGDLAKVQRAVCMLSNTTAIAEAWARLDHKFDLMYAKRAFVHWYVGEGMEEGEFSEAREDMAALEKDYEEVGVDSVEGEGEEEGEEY
Sequence of tubulin (Bos taurus, UniProt P81947+Q6B856) (Q6B856 whole entry): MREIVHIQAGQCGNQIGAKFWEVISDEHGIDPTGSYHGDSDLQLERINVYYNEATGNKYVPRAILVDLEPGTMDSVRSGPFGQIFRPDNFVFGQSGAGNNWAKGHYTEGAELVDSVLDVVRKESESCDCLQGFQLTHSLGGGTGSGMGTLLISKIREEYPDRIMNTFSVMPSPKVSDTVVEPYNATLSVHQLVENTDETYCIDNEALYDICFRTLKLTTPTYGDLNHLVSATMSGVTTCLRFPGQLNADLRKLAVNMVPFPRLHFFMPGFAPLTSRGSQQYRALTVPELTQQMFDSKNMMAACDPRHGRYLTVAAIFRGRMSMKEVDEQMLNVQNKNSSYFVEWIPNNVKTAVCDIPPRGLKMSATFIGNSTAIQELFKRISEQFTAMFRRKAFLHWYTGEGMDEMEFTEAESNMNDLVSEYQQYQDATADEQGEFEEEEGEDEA

[2] = test system: subtilisin-treated tubulin; assay: Paclitaxel-induced assembly of subtilisin-treated tubulin; format: biochemical, bovine; conditions: same tubulin concentration (10 μM)
microtubules = microtubules (Bos taurus, UniProt P81947+Q6B856); assay: Lengths of paclitaxel-induced microtubules by electron microscopy; format: biochemical, bovine; conditions: for Mean microtubule length ± SD, Average / Mean microtubule length ± SD, Experiment I / Mean microtubule length ± SD, Experiment II: paclitaxel-induced microtubules
Sequence of microtubules (P81947 whole entry): as the sequence (P81947 whole entry) above
Sequence of microtubules (Q6B856 whole entry): as the sequence (Q6B856 whole entry) above
In short: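 Paclitaxel-induced polymers were formed with GDP at the stated levels and monitored turbidimetrically. Samples were placed on carbon-coated formvar copper grids and stained with 1% uranyl acetate. Lengths were measured from EM negatives.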

[3] = test system: taxoid site of microtubules; assay: Displacement of a fluorescent taxoid analog from microtubules; format: binding; conditions: fluorescence anisotropy; personal communication, Dr. Fernando Díaz
tubulin E-site = conditions: read-out: Kd for GDP binding to the E-site; cited from earlier work
tubulin with MAPs = tubulin with MAPs (Bos taurus, UniProt P81947+Q6B856); assay: Paclitaxel-induced tubulin assembly with heat-treated MAPs; format: biochemical, bovine
Sequence of tubulin with MAPs (P81947 whole entry): as the sequence (P81947 whole entry) above
Sequence of tubulin with MAPs (Q6B856 whole entry): as the sequence (Q6B856 whole entry) above

tubulin [4] = assay: Critical concentration of tubulin for paclitaxel-induced assembly; format: biochemical, bovine; conditions: 10 μM paclitaxel
In short: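 Bovine brain tubulin, MAP-free, carrying E-site GDP and N-site GTP, with no exogenous GTP or Mg2+. Assay buffer 0.1 M Mes (pH 6.9) with 10 μM paclitaxel, plus heat-treated MAPs or MAPs with GTP where indicated. Components mixed at 0 °C, held 2 min, jumped to 30 °C and followed about 30 min. Turbidity read at 350 nm.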

tubulin [5] = conditions: paclitaxel, 37 °C, cited from earlier work

Effect on paclitaxel-induced tubulin assembly (tubulin [1]; no exogenous GTP): had any inhibitory effect, nor did
Compound: Nc1ncnc2c1ncn2[C@@H]1O[C@H](COP(=O)(O)OP(=O)(O)O)[C@@H](O)[C@H]1O [ADP]

Compound: Nc1ncnc2c1ncn2[C@@H]1O[C@H](COP(=O)(O)OP(=O)(O)OP(=O)(O)O)[C@@H](O)[C@H]1O [ATP]
Effect on paclitaxel-induced tubulin assembly (tubulin [1]; no exogenous GTP): weak inhibitory effect; also recorded: extensive inhibition; also recorded: inhibited

Effect on paclitaxel-induced tubulin assembly (tubulin [1]; no exogenous GTP): had any inhibitory effect, nor did
Compound: Nc1ccn([C@@H]2O[C@H](COP(=O)(O)OP(=O)(O)O)[C@@H](O)[C@H]2O)c(=O)n1 [CDP]

Effect on paclitaxel-induced tubulin assembly (tubulin [1]; no exogenous GTP): Still weaker effects
Compound: Nc1ccn([C@@H]2O[C@H](COP(=O)(O)OP(=O)(O)OP(=O)(O)O)[C@@H](O)[C@H]2O)c(=O)n1 [CTP]

IC50 with subtilisin-treated tubulin lower than value obtained with MAPs [2]: about 40%
Mean microtubule length ± SD, Average (microtubules; 5 μM GDP): 2.8 ± 2.1 μm
Mean microtubule length ± SD, Experiment I (microtubules; 5 μM GDP): 3.7 ± 2.2 μm
Mean microtubule length ± SD, Experiment II (microtubules; 5 μM GDP): 2.1 ± 1.5 μm
Mean microtubule length ± SD, Average (microtubules; 10 μM GDP): 2.8 ± 2.1 μm
Mean microtubule length ± SD, Experiment I (microtubules; 10 μM GDP): 3.5 ± 2.3 μm
Mean microtubule length ± SD, Experiment II (microtubules; 10 μM GDP): 2.2 ± 1.6 μm
Mean microtubule length ± SD, Average (microtubules; 50 μM GDP): 2.7 ± 2.4 μm
Mean microtubule length ± SD, Experiment I (microtubules; 50 μM GDP): 4.5 ± 3.2 μm
Mean microtubule length ± SD, Experiment II (microtubules; 50 μM GDP): 2.0 ± 1.5 μm
Change in average microtubule length (microtubules; whatever the GDP concentration (5-50 μM)): essentially no change
Effect on paclitaxel-induced tubulin assembly (tubulin [1]; 5 μM GDP): significant inhibitory effect
Effect on paclitaxel-induced tubulin assembly (tubulin [1]; 100 μM GDP): almost totally eliminated
Increase of the IC50 when 2 mM MgCl2 was added (tubulin [1]; 57 vs 15 μM): ~4 fold
Compound: Nc1nc2c(ncn2[C@@H]2O[C@H](COP(=O)(O)OP(=O)(O)O)[C@@H](O)[C@H]2O)c(=O)[nH]1 [GDP]
Displacement of fluorescent taxoid analog from microtubules [3]: unable to displace the fluorescent taxoid
Kd (tubulin E-site): 0.02 to 0.06 µM

Effect on paclitaxel-induced tubulin assembly (tubulin [1]; no exogenous GTP): enhancing assembly
Compound: Nc1nc2c(ncn2[C@@H]2O[C@H](COP(=O)(O)OP(=O)(O)OP(=O)(O)O)[C@@H](O)[C@H]2O)c(=O)[nH]1 [GTP]

Effect on paclitaxel-induced tubulin assembly (tubulin [1]; no exogenous GTP): had any inhibitory effect, nor did
Compound: O=c1[nH]cnc2c1ncn2[C@@H]1O[C@H](COP(=O)(O)OP(=O)(O)O)[C@@H](O)[C@H]1O [IDP]

Effect on paclitaxel-induced tubulin assembly (tubulin [1]; no exogenous GTP): stimulatory
Compound: O=c1[nH]cnc2c1ncn2[C@@H]1O[C@H](COP(=O)(O)OP(=O)(O)OP(=O)(O)O)[C@@H](O)[C@H]1O [ITP]

Effect on paclitaxel-induced tubulin assembly (tubulin [1]; no exogenous GTP): had any inhibitory effect, nor did
Compound: O=c1ccn([C@@H]2O[C@H](COP(=O)(O)OP(=O)(O)O)[C@@H](O)[C@H]2O)c(=O)[nH]1 [UDP]

Effect on paclitaxel-induced tubulin assembly (tubulin [1]; no exogenous GTP): stimulatory
Compound: O=c1ccn([C@@H]2O[C@H](COP(=O)(O)OP(=O)(O)OP(=O)(O)O)[C@@H](O)[C@H]2O)c(=O)[nH]1 [UTP]

Effect on paclitaxel-induced tubulin assembly (tubulin [1]; no exogenous GTP): stimulatory
Compound: O=c1[nH]c(=O)c2ncn([C@@H]3O[C@H](COP(=O)(O)OP(=O)(O)OP(=O)(O)O)[C@@H](O)[C@H]3O)c2[nH]1 [XTP]

Compound: COc1cc2cc(c1Cl)N(C)C(=O)C[C@H](OC(=O)[C@H](C)N(C)C(C)=O)[C@]1(C)O[C@H]1[C@H](C)[C@@H]1C[C@@](O)(NC(=O)O1)[C@H](OC)/C=C/C=C(\C)C2 [maytansine]
IC50 (tubulin with MAPs): < 5 µM
IC50 (tubulin [1]): < 5 µM

Extent of tubulin assembly (tubulin [1]; tubulin and paclitaxel both at 10 μM, no GTP, no MAPs): negligible assembly
Compound: CC(=O)O[C@H]1C(=O)[C@@]2(C)[C@H]([C@H](OC(=O)c3ccccc3)[C@]3(O)C[C@H](OC(=O)[C@H](O)[C@@H](NC(=O)c4ccccc4)c4ccccc4)C(C)=C1C3(C)C)[C@]1(OC(C)=O)CO[C@@H]1C[C@@H]2O [paclitaxel, Paclitaxel]
Reduction in critical concentration by subtilisin treatment (tubulin [4]; 15 μM to 1.6 μM): ~10 fold
Critical concentration of tubulin (tubulin [4]; 30 °C, MAPs alone added): about 3.5 μM
Critical concentration of tubulin (tubulin [4]; both MAPs and GTP added): less than 1 μM
Critical concentration of subtilisin-treated tubulin (tubulin [4]; subtilisin-treated tubulin): 1.6 µM
Critical concentration of tubulin (tubulin [5]; no GTP, no MAPs, obtained previously): 22 to 28 µM
Critical concentration of tubulin (tubulin [5]; with MAPs, different protein preparations): 2 to 5 µM

Compound: COc1cc([C@@H]2c3cc4c(cc3[C@H](O)[C@H]3COC(=O)[C@H]23)OCO4)cc(OC)c1OC [podophyllotoxin, Podophyllotoxin]
IC50 (tubulin with MAPs): < 5 µM
